# Dynein transport: blocks dynein driven cargo transport along microtubules | 3617.4 mouse cells, GR-EGFP nuclear translocation imaging; test concentration mostly 20 µM; stimulated with dexamethasone, 1 µM; active compounds read low | z-score, hits read low | actives 0.47% (n = 220,000);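 active = plate z-score of nuclear minus cytoplasmic receptor signal below a set negative limit, without overly bright fluorescence or cell loss, cut at about -3.5 in these data, passing the limit was not always enough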;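 note: z-score of nuclear minus cytoplasmic ring GR-EGFP intensity difference per well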
#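 medium = tetracycline-free induction medium containing charcoal-stripped FBS | probe or stimulus = dexamethasone, 1.0 µM final | timing = 48 h induction, then 1 h compound, then 30 min agonist, 37 °C | detection = automated 10x imaging of fixed Hoechst-stained cells | read-out basis = nuclear versus cytoplasmic GR-EGFP signal, averaged per well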
# CHOP UPR activ: activators of apoptotic arm of unfolded protein response (CHOP) | AID 449763 | actives 0.34% (n = 330,000) | CHO-CHOP luciferase reporter, UPR activation, luminescence; percent of tunicamycin response over DMSO baseline | activation, % at 10 µM;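 active = at 10 µM dose, activation of 40% or more, normalized to positive control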;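 note: 100% = tunicamycin at 10 µg/mL and 0% = DMSO alone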
#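 Test system: CHO-CHOP cells, stable luciferase reporter of PERK-eIF2a-CHOP signalling | Quantity: 500 CHO-CHOP cells per well | Buffer or medium: F12 plus 10% serum | Compound dosing: 10 µM single point, 0.5% DMSO | Schedule: 6 h compound treatment, 37 °C | Signal: Luciferase luminescence | Control set: Tunicamycin high control, DMSO low control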
# Mdm2 ligase inh: inhibitors of human Mdm2 E3 ubiquitin ligase; Q00987; cell-based MDM2 ubiquitination luciferase reporter, 2 h; 0 = plate control, 100 = twice control, blank-subtracted; signal enhancement, % at 5 µM; actives 0.11% (n = 210,000);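 active = signal enhancement of 30% or more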;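 note: luminescence tracks abundance of the self-degrading MDM2-luciferase fusion protein; higher signal means inhibition of MDM2 E3 ligase activity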
#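 test system = mammalian cells stably expressing self-ubiquitinating, self-degrading MDM2 E3–luciferase fusion | quantity = 2000 cells/well | incubation = cell settling 4 h, compound treatment 2 h, both 37 °C | signal = luminescence with SteadyLite reagent, 15 min at room temperature | evaluation = % enhancement relative to plate controls after blank subtraction | benchmarks = plate controls and plate blanks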
# Beta2AR agonist: human beta-2 adrenergic receptor agonism by FAP; P07550; Am2.2-beta2AR cells, FAP receptor internalization, flow cytometry; response, % (no concentration beside the values); actives 0.43% (n = 340,000);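 active = response above a set limit, near 3 SD of response in nonfluorescent compounds, cut at about 42% in these data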
# UPR XBP1 act: activators of adaptive arm of unfolded protein response (XBP1) | CHO-XBP1 luciferase reporter, IRE1-XBP1 UPR activation, luminescence; percent of tunicamycin response, DMSO as zero | activation, % at 20 µM | actives 0.33% (n = 330,000);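 active = versus positive control, 20 µM dose yields 30% or more activation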;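 note: 100% = tunicamycin at 10 µg/mL and 0% = DMSO only wells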
#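 Signal: luciferase luminescence; Assay system: CHO-XBP1 luciferase reporter cells; Amount: one thousand reporter cells per well; Dosing: 20 µM single concentration, DMSO 1%; Benchmarks: high control tunicamycin 10 µg/mL final, low control DMSO vehicle only; Schedule: 6 h compound exposure at 37 °C, 5% CO2; Evaluation: percent activation relative to tunicamycin reference.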
# Mdm2 MdmX PPI: human Mdm2/MdmX binding inhibition; O15151+Q00987; SaOS-2 split-luciferase Mdm2/MdmX complementation, luminescence; inhibition, % at 8 µM; actives 3% (n = 330,000); AID 485346;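 active = inhibition of at least 50% at 8 µM in the primary screen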
# Target sequence (O15151 whole entry, looked up): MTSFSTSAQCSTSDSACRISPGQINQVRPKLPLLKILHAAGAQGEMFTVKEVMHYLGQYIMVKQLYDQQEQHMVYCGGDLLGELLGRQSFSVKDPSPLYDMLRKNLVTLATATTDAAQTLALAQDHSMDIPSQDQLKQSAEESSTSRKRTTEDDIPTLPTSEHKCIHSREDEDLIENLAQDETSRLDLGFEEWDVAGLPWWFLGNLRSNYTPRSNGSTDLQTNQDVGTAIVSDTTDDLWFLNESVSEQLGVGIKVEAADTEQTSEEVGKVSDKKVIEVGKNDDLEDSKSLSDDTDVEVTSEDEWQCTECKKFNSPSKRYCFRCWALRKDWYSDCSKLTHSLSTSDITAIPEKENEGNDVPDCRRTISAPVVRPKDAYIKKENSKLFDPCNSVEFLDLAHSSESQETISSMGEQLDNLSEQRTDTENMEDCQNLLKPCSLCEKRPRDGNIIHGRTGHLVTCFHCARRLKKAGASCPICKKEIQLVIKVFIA
# Target sequence (Q00987 whole entry, looked up): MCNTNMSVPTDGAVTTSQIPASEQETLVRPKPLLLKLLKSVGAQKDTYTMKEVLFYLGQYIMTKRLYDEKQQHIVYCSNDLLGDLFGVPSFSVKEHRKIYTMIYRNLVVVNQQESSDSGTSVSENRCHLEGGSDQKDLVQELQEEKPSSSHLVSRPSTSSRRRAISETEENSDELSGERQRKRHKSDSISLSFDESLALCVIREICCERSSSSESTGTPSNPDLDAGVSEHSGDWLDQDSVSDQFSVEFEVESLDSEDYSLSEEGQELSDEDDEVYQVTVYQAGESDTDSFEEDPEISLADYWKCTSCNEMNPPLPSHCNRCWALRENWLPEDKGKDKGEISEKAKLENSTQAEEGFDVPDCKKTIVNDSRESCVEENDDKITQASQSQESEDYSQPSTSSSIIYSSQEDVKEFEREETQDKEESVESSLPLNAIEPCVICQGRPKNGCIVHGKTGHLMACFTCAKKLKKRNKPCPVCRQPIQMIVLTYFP
# Mdm2 MdmX conf: confirmation of human Mdm2/MdmX interaction inhibitors | actives 55% (n = 10,000) | shares compounds with Mdm2 MdmX PPI | inhibition, % at 8 µM | Mdm2-MdmX binding, luminescent assay; in the data active = inhibition above about 40%
# FLuc counter: counter-screen for Mdm2/MdmX inhibitors: full-length luciferase | shares compounds with Mdm2 MdmX PPI | SaOS-2 full-length luciferase counterscreen, luminescence | inhibition, % at 8 µM | actives 77% (n = 6,200) | AID 504607;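 active = mean inhibition at 8 µM reaching about 37%, which flags the compound as non-specific, limit read from the data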;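 note: p53-null SaOS-2 cells with luciferase driven by a doxycycline-inducible promoter; compound on cells about two nights before reading with doxycycline added after day one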
# Starred values were filed as active, the others as inactive; . = not tested or not shown. Compounds with a hit are over-represented: about 3.7% of the library has one in this group of screens.
SMILES,Dynein transport,CHOP UPR activ,Mdm2 ligase inh,Beta2AR agonist,UPR XBP1 act,Mdm2 MdmX PPI,Mdm2 MdmX conf,FLuc counter
Cc1c(C(=O)N/N=C/c2cccc(O)c2)nnn1-c1nonc1N,.,2.9,.,-8.4,-0.9,-9.3,.,.
COc1ccc(Cc2nnc(N/N=C/c3ccc(Br)cc3)[nH]c2=O)cc1OC,-1.2,2.4,0.0,-4.8,3.6,24.2,.,.
CC(=O)Nc1ccc(NC(=O)C(C)Oc2ccccc2C(=O)NCc2ccccc2)cc1 (stereo unspecified),.,1.2,.,-7.4,-0.7,15.6,.,.
CCCCc1ccc(NC(=O)CSc2nc(=O)n(CCN(C)C)c3c2CCC3)cc1,.,2.4,.,11.4,5.0,36.5,.,.
Cc1ccc(Cn2ccc(NC(=O)c3nn(C)cc3[N+](=O)[O-])n2)cc1,-1.35,2.3,-0.4,-33.6,-0.2,59.1*,62.9*,68.4*
Cc1ccc(-c2csc(NC(CO)c3nc4ccccc4n3CCOCCO)n2)cc1 (stereo unspecified),.,0.9,.,0.8,-1.4,-8.1,.,.
Nc1ccc(C(=O)N/N=C\c2cc(N=Nc3cccc4ccccc34)ccc2O)cc1,-0.26,-0.8,-9.1,.,-1.0,57.1*,67.2*,36.2*
COc1ccccc1C(=O)Nc1nc2ccc(S(C)(=O)=O)cc2s1,-1.06,3.2,-2.0,-9.8,0.6,53.4*,-6.2,.
O=Nc1c(-c2ccccc2)[nH]n(-c2ccccc2)c1=O,.,1.3,.,-3.2,1.4,18.7,.,.
Cc1ccc(-n2nc3c(N4CCC(C(=O)NCc5ccc(C)o5)CC4)nnc(C)c3c2C)cc1,.,1.2,.,10.2,11.1,29.6,.,.
Cc1ccc(-c2nnc(N3CCN(c4ccccn4)CC3)c3ccccc23)cc1,1.32,2.6,1.4,21.2,0.1,56.9*,53.6*,48.3*
CCOC(=O)c1[nH]c2ccc(OC)cc2c1NC(=S)N1CCN(c2ccccc2OC)CC1,1.79,-0.6,-4.3,-3.5,-5.2,52.0*,46.5*,69.2*
CCOc1ccc(OCC(=O)OCC(=O)N2CCN(S(=O)(=O)c3ccc(C)cc3C)CC2)cc1,.,.,.,-6.1,.,.,.,.
COc1ccccc1Nc1nc(-c2c(C)[nH]c3ccccc23)cs1,-0.623,.,5.6,-0.6,.,.,.,.
Cc1cc(C)cc(NC(=O)CSc2nc3[nH]ncc3c(=O)[nH]2)c1,-0.194,-1.7,-26.2,-3.8,-1.9,60.2*,61.6*,49.6*
Cc1cc(NC(=O)c2cc(-c3cccc(OCC(C)C)c3)nc3ccccc23)no1,.,1.3,.,6.0,-4.6,-8.2,.,.
COc1ccc(-n2ccnc2SCC(=O)NCc2ccc(F)cc2)c(OC)c1,0.335,1.4,3.8,8.3,-1.4,-5.4,.,.
COc1cc2c(c3ccccc13)CCCC2=O,.,.,.,5.1,.,.,.,.
Cn1nc2c3cc(F)ccc3n(Cc3ccc(F)cc3)cc-2c1=O,.,-0.2,.,7.0,-3.8,10.2,.,.
Cc1ccc[n+](CC(=O)Nc2ccc(C)c(C)c2)c1,.,-2.2,.,-2.6,-5.9,-1.7,.,.
CCCc1c(NC(=O)Nc2ccc(Cl)cc2Cl)cnn1-c1ccccc1,-0.418,0.5,-5.5,-0.3,2.2,85.8*,74.7*,42.6*
COc1ccc(CCn2c(=N)c(C(=O)NC3CCCCC3)cc3c(=O)n4ccccc4nc32)cc1,.,0.3,.,-7.1,3.2,93.1*,30.9,81.8*
CCC(C)(C)n1nnnc1C(c1ccccc1)N1CCc2ccccc2C1 (stereo unspecified),-0.76,-0.5,7.8,-1.7,1.6,0.2,.,.
COc1cccc(CN(C)C(=O)C(CCSC)NS(=O)(=O)c2ccc3c(c2)OCCO3)c1OC (stereo unspecified),.,-0.3,.,8.4,-3.3,67.1*,55.8*,71.7*
CCN(C[C@H]1N[C@@](CC)(C(=O)OC)[C@H]2C(=O)N(Cc3ccccc3)C(=O)[C@@H]12)S(=O)(=O)c1ccc(-c2ccccc2)cc1,.,2.2,.,4.5,-2.7,80.3*,79.3*,34.0
SMILES,Dynein transport,CHOP UPR activ,Mdm2 ligase inh,Beta2AR agonist,UPR XBP1 act,Mdm2 MdmX PPI,Mdm2 MdmX conf,FLuc counter
C=CCC(Nc1ccccc1)C12C=CC(O1)C(C(=O)OC)=C2C(=O)OC (stereo unspecified),-1.66,34.9,-4.5,16.7,-12.1,89.1*,46.0*,31.4
O=C(Cc1cccc(NC(=O)C2CCCN(C(=O)C3CCC3)C2)c1)Nc1cccc(C(=O)N2CCCC2)c1 (stereo unspecified),.,1.2,.,-11.4,-0.3,14.2,.,.
Cc1sc2nc(SCC(=O)NCc3ccco3)n(C)c(=O)c2c1C,-1.4,-1.3,-7.2,7.2,-1.2,28.4,.,.
Oc1ccc(C[C@H]2CNCCN2CCCCC2CCCCC2)cc1,.,3.1,.,36.1,23.3,71.7*,10.7,.
CSc1nc(C)cc(OCC(=O)N/N=C/c2ccccc2O)n1,2.98,0.0,7.0,-8.5,-2.5,57.9*,64.3*,39.3*
O=C(NC(Nc1nc2ccc([N+](=O)[O-])cc2s1)(C(F)(F)F)C(F)(F)F)c1ccccc1Cl,-0.504,25.2,-59.8,13.0,-1.2,100.4*,100.1*,15.1
N#C/C(=N\Nc1ccc(Cl)cc1)C(N)=S,-0.521,3.2,-6.6,19.7,2.4,64.2*,64.3*,43.9*
Oc1ccc(C[C@H]2CNCCN2CCC23CC4CC(CC(C4)C2)C3)cc1,.,0.5,.,18.1,0.4,58.5*,16.9,.
COc1ccc(-n2c(SCC(=O)Nc3sc4c(c3C#N)CCCC4)nnc2-c2ccccc2OC)cc1,1.29,-1.7,11.6,2.1,-0.3,45.1,.,.
CCN1C(=NCCc2ccc(Br)cc2)N[C@@H](c2ccccc2)[C@H](C(=O)OC)[C@H]1C,.,1.4,.,33.2,-3.8,52.0*,14.0,.
Cc1cc(Nc2cccc([N+](=O)[O-])c2)c2ccccc2n1,-1.18,-2.0,12.4,24.1,-1.2,-18.7,.,.
S=C(Nc1ccccc1)Nc1nc2ccccc2n1CCOc1ccc(Br)cc1,0.595,-0.2,-20.8,1.7,-1.7,95.3*,36.0,.
COc1ccc(OCc2cc(C(=O)N3C[C@H]4CC[C@H]3C4)no2)c(Cl)c1,.,6.9,.,-5.0,5.0,-22.3,.,.
COc1ccc(CCn2c(=N)c(C(=O)NC3CCCC3)cc3c(=O)n4cccc(C)c4nc32)cc1,.,0.4,.,11.1,3.9,88.0*,52.6*,57.7*
Cc1noc(C)c1CSc1nc2ccccc2c(=O)n1-c1ccc(F)cc1F,0.211,-0.5,-8.7,6.0,-4.6,66.3*,53.0*,57.7*
O=C(Nc1ccccc1C(=O)Nc1nnc(C(F)(F)F)s1)c1ccccc1Cl,1.62,6.6,-21.0,12.2,-0.7,95.4*,94.5*,21.7
